Data reported in ChEMBL document CHEMBL4513216, “Probing the Open Global Health Chemical Diversity Library for Multistage-Active Starting Points for Next-Generation Antimalarials” (ACS Infect Dis, 2020).

Assay: Toxicity liver stage against HepG2, at 10uM
Assay type: cell-based
Set-up: test concentration 10 uM, cell line HepG2-A16-CD81EGFP
Settings: human, HepG2-A16-CD81EGFP cells; read-out: INHIBITION
How it was run: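 Uninfected HepG2-A16-CD81EGFP cells, 3 × 10^3 per well, 1536-well, plated on prespotted compound at 10 μM final, parasite-free screening media added to match infected plates; puromycin 10 μM positive, DMSO 0.5% negative; run in parallel with 48 h PbLuc assay at 37 °C, 5% CO2; viability by CellTiter-Glo luminescence, normalized to controls.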

Point of comparison: O=C(Cc1cccc(F)c1)NCCNCc1cccnc1, cytotoxicity at 10 µM -1.56%. Against it:
- Nc1nnc(SCc2cc(=O)n3c4c(sc3n2)CCCC4)[nH]1 — lower, -4.19%
- CC(=O)Nc1ccc(Oc2ccc3c(c2)OCO3)nc1 — lower, -8.6%
- Cc1cc(=O)n2c(n1)SCC2CC(=O)NCc1cc(-c2ccco2)on1 (stereo not given) — lower, -15.6%
- Cn1cc(S(=O)(=O)NCC2CCN(C(=O)Oc3ccccc3)CC2)cn1 — lower, -8.36%
- COc1ccc(C[C@H]2CN(C(=O)CS(C)(=O)=O)CC[C@H]2OC)cc1 — higher, 2.64%
- CN1C[C@H](COCC2CC2)[C@H]2CCN(Cc3ccco3)CC[C@H]2C1=O — lower, -4.84%
- CC(C)n1c(C(=O)N2CCCC2)nc2c1CCN(c1ncccn1)C2 — lower, -6.72%
- CC(=O)N1CCC(c2cc3c(ncn3C)c(-c3cnn(C)c3)n2)CC1 — higher, 0.472%
- CN(C)C(=O)COCC1C[C@@H]2OCCN(Cc3ccco3)[C@H]2C1 (stereo not given in full) — higher, 11.9%
- O=C(COc1coc(CN2CCSCC2)cc1=O)c1ccccc1 — higher, 9.21%
- CCc1noc(-c2ccc(SCC(=O)O)nc2)n1 — lower, -10.9%
- CCn1c(=O)c2sccc2n(CC(=O)Nc2cccc(Cl)c2)c1=O — higher, 0.115%
- O=c1[nH]nc2c(N3CCC(NC4CCOCC4)CC3)nccn12 — higher, 7.19%
- Cn1c(=O)c2c(n3ncnc13)NC(=O)CC2c1cccc(Br)c1 (stereo not given) — higher, 7.83%
- CC(=O)N1CCC2(CC1)CC(Oc1ccccc1)CO2 (stereo not given) — lower, -8.77%
- O=C(c1n[nH]cc1Br)N1CCOCC1 — higher, 5.31%
- Cc1nc(N2CCN(C(=O)c3ccncc3)CC2)c2c(n1)c(C)nn2C — higher, 10.3%
- CC(NC(=O)c1ccc(F)cc1F)c1cnn(C)c1 (stereo not given) — higher, 3.68%
- CCn1c(NCc2ccccc2)nc2c(C)nn(C)c2c1=O — higher, 10.6%
- CN1CCN(c2nsc(-c3ccccc3)c2C#N)CC1 — higher, 1.28%
- CSCc1cccc(S(=O)(=O)N2CCCC2)c1 — higher, 8.49%
- COc1c(Br)c(C(=O)NC2CC2)nn1C — higher, 3.18%
- O=C(NCc1ccnc(C2CCCOC2)n1)c1cccs1 (stereo not given) — higher, 0.44%
- c1ccc(CN2CCCC(c3nccnc3-n3ccnc3)C2)cc1 (stereo not given) — lower, -4.56%
- Cc1ccc(-c2nnc(SCC(=O)O)n2-c2ccc(C)cc2)cc1 — lower, -3.53%
- CC(=O)N1CCC(Cc2cnc(-c3c(C)nn(C)c3C)cn2)C1 (stereo not given) — lower, -7.31%
- CCN(CC)CCNc1ncc(-c2cc(C)no2)c(-c2ccoc2C)n1 — lower, -4.94%
- CC1c2cc(F)ccc2CCN1C(=O)c1[nH]c(=O)[nH]c(=O)c1N (stereo not given) — higher, 7.78%
- CN(Cc1ccc(C#N)cc1)C(=O)c1ccn(C)c(=O)c1 — lower, -2.81%
- Cc1ccccc1CC(=O)NCCNc1nccc(C(F)(F)F)n1 — higher, 7.64%
- CN(C)C(=O)c1cccc(Nc2cnn(C)c2)c1 — higher, 5.42%
- COc1ccc(Cl)cc1NCC(=O)N(Cc1ccncc1)C1CC1 — higher, 13.7%
- CN(Cc1ccco1)C(=O)CN1C(=O)c2ccccc2C1=O — lower, -2.96%
- CC(NC(=O)CCc1nc(-c2nnc[nH]2)no1)c1ccc(F)cc1F (stereo not given) — lower, -2.05%
- CC(C)COC(=O)N1CCCN(C(=O)c2ccnc(N(C)C)c2)CC1 — lower, -15.1%
- Cc1ccc(-c2ccc(C(=O)NCCC(=O)N(C)C)c(F)c2)cc1 — higher, -0.0916%
- NC(=O)C(CNC(=O)CCc1ccccc1)Cc1ccc(F)cc1 (stereo not given) — higher, 6.62%
- CCn1ccnc1CN1CCN(Cc2cccnc2)CC1C (stereo not given) — higher, -0.191%
- CCOC(C)C(=O)N(C)C1CCN(c2ccc(OC)cc2)CC1 (stereo not given) — lower, -1.57%
- Cc1ccc(CN(C(=O)C(C)NC(N)=O)C2CC2)cc1C (stereo not given) — higher, 7.47%
- Cc1n[nH]c(C2CN(C(=O)c3cc(C)sc3C)CCO2)n1 (stereo not given) — higher, 3.35%
- CNC(=O)c1sc(C2CCCC2)nc1C — higher, 13.1%
- CCc1nsc(N2CCCN(C(=O)c3ccc(OC)cc3)CC2)n1 — higher, 4.05%
- O=C(NCCn1ccnc1)NCc1ccc(N2CCCCCC2)nc1 — higher, 19%
- CC(C)(C)S(=O)(=O)c1ccc(N2CCC(n3cncn3)CC2)cn1 — higher, 3.94%
- COCCCC(=O)N(C)c1ccc(F)c(Cl)c1 — higher, -0.577%
- Cc1nc(COc2ccc(N(C)S(C)(=O)=O)cc2)sc1C — lower, -2.75%
- Cc1cc(CN(C)C(=O)C2CCCN(C(=O)c3ccc(Cl)cc3)C2)no1 (stereo not given) — lower, -15.6%
- COCCN1CCc2ncnc(N(C)C)c2CC1 — higher, -0.025%
- CC(C)N(C)Cc1cc(=O)n2c(n1)CN(C(=O)c1cnccn1)CCC2 — lower, -3.02%
- O=C(c1ccnnc1)N1CCC2(CC1)CN(c1ccccn1)CCO2 — lower, -81.5%
- Cc1cc(C(=O)N2CC[C@@H]3CN(c4ncccn4)CCO[C@@H]3C2)c(C)o1 — higher, 3.52%
- Cn1nnc2c1CCN(Cc1ccccc1)C2COCC1CC1 (stereo not given) — higher, 3.24%
- O=C(C1CCOC1)N1C[C@H]2CN(Cc3ccccn3)C[C@H]2C1 (stereo not given in full) — higher, 1.03%
- CCN1CC2(CCC1=O)CCN(Cc1cccc(C#N)c1)CC2 — higher, -1.1%
- CSCCCNC(=O)C(c1ccccc1C)N(C)C (stereo not given) — higher, 4.68%
- CN1CC2(CCN(Cc3cc(Cl)ccc3OCC(=O)O)CC2)OC1=O — higher, 1.6%
- CCN(C)C(=O)Cn1c(-c2ccco2)nn(-c2ccccc2OC)c1=O — higher, 0.832%
- COc1cccc(Cn2ncnc2CNC(C)=O)c1 — higher, 0.15%
- COc1ccc(Cc2ncc3c(n2)CN(C(=O)CCO)C3)cc1 — higher, 2.37%
- O=C(CCc1cc2n(n1)CCN(Cc1ccncc1)C2)N1CCCC1 — lower, -7.97%
- CC(C)CN1CCc2[nH]cnc2C12CCN(C(=O)c1ccc[nH]1)CC2 — higher, 14.7%
- Cc1nc(C2CCNCC2)cc(N(C)Cc2cc3cc(F)ccc3[nH]2)n1 — lower, -10.7%
- CCN1CCC[C@@H]1CNC(=O)c1cc(COc2ccccc2)[nH]n1 — higher, 0.635%
- Cc1ccc(C)c2c(O)cc(CNCCNC(=O)C(C)C)nc12 — lower, -8.14%
- CCNc1ncc(C(=O)NC(c2ccccc2)c2ccco2)cn1 (stereo not given) — higher, 5.94%
- CC(C)CN1CCc2[nH]cnc2C12CCN(C(=O)c1cncn1C)CC2 — lower, -8.1%
- Cc1cc(=O)[nH]c(=O)n1-c1ccccc1Br — higher, 7.89%
- Cn1c(N2CCOCC2)nc2cc(C(=O)N[C@@H]3CC[C@@H](N)C3)ccc21 — higher, -1.07%
- CSc1ccccc1C(C(=O)O)N1CCN(Cc2ccccn2)CC1 (stereo not given) — lower, -36.2%
- Cc1nc(CN2CCCC(CCc3ccc(F)cc3F)C2)c[nH]1 (stereo not given) — lower, -9.67%
- CC(CN1CCOCC1)NCC1CCN(c2cnn(C)c(=O)c2)CC1 (stereo not given) — lower, -9.93%
- CC(C)c1cc(N2CCC(CCC(=O)NC3CC3)CC2)n2nccc2n1 — lower, -9.12%
- CC(=O)N1CCCCC1c1nc2c(c(N3CCCCC3)n1)CN(C)CC2 (stereo not given) — higher, -0.0788%
- CCN1CCN(C2CCN(CCOc3ccc(F)cc3)CC2)C1=O — lower, -5.38%
- CC(=O)NC(C)C(=O)NCc1ccc(N2CCNC(=O)C2)cc1 (stereo not given) — higher, 2.03%
- CC(C)(C)N1CCN(C(=O)Nc2cc(C(F)(F)F)c[nH]c2=O)CC1 — higher, 5.08%
- Cc1nnc(NC(=O)NCc2ccc(N3CCC(C)CC3)nc2)s1 — higher, -1.36%
- CC(C)c1nccn1C1CCCN(C(=O)CCc2cnn(C)c2)C1 (stereo not given) — lower, -1.58%
- O=C(CN1CCc2cncnc2C1)NCCOc1cccc(Cl)c1 — lower, -6.88%
- c1ccc(-n2nnnc2CNCC2CCCN2c2cccnn2)cc1 (stereo not given) — lower, -4.14%
- Cc1nc2cc(C(=O)N3CCCC(n4ccnc4)C3)ccc2n1C (stereo not given) — lower, -8.44%
- c1ccc(COc2cccc(CNC3CCc4ncnn4C3)c2)cc1 (stereo not given) — lower, -13.7%
- Cc1cnn(C2CCCN(C(=O)c3ccc(-n4ccnc4)cc3)C2)c1 (stereo not given) — higher, -1.14%
- CCc1nc(CN2CCCC(Cn3nc(C)nc3C)C2)no1 (stereo not given) — lower, -2.68%
- CC(=O)NCC1CCN(c2cc(C)nc(-c3ccncc3)n2)CC1 — higher, -1.36%
- Cc1cnc(CN2CCC(N(C)Cc3noc(C4CC4)n3)C2)o1 (stereo not given) — lower, -12.6%
- CS(=O)(=O)N1CCC(NC(=O)COc2ccc3ccccc3c2)CC1 — lower, -5.56%
- Cc1cn2c(n1)CCC(NC(=O)CCn1cncn1)C2 (stereo not given) — lower, -5.72%
- CC(C)(C)NC(=O)NC(=O)CNC(C)(C)c1ccc2c(c1)OCCO2 — lower, -8.72%
- Cc1nc(CNC(=O)NCCc2ccc(N(C)C)cc2)cs1 — lower, -11.6%
- Cc1csc(C2CCCN(C(=O)c3cnc[nH]3)C2)n1 (stereo not given) — lower, -10.7%
- CC(C)c1nc2n(n1)CC(NCc1nnc(-c3ccco3)o1)CC2 (stereo not given) — lower, -9.78%
- CCOC(=O)[C@]12CCCN(Cc3cccs3)C[C@H]1CN(CCOC)C2 — higher, 5.13%
- Fc1ccc(N2CCC3(CC2)CC(OCc2cccnc2)CO3)cc1 (stereo not given) — higher, 9.81%
- c1csc(CN2Cc3nc(CN4CCCC4)oc3C2)c1 — higher, 4.59%
- COCCCN1CCCC12CCN(Cc1cccnc1OC)CC2 — higher, 11.8%
- Cn1ccnc1CN1CCC2(CC(=O)N(c3cncnc3)C2)C1 (stereo not given) — higher, -0.799%
- COCC(=O)N1CC[C@@H]2O[C@H](COCc3ccncc3)CC[C@@H]21 — higher, 2.6%
- CS(=O)(=O)N1C[C@H]2CCCN(Cc3nccs3)[C@H]2C1 — lower, -1.65%
- CCN(C)c1ncc2c(c1C(=O)O)CCN(C1CCOC1)C2 (stereo not given) — higher, 11.5%
- c1cncc(CN2CC[C@H]3O[C@@H](COCC4CCOCC4)CC[C@H]32)c1 — lower, -73.5%
- O=C1CC(c2ccncc2)C2(CCN(C(=O)c3ccc[nH]3)CC2)N1 (stereo not given) — higher, 3.78%
- c1cncc(-c2nnn3c2COCC(CNC2CCOCC2)C3)c1 (stereo not given) — lower, -77%
- CCc1cnc(N2CC[C@H]3[C@@H]2CCC(=O)N3c2ccccc2)nc1 — lower, -6.18%
- COCC1Cn2nnc(-c3cnn(C)c3)c2CN1Cc1ccsc1 (stereo not given) — higher, 2.11%
- COCCN1C(=O)C[C@H]2[C@H]1CCN2Cc1cccc(C#N)c1 — higher, 2.55%
- c1c(CN2CCCC2)nc2n1CCNC2 — higher, 9.94%
- CN(C)C(=O)[C@H]1C[C@H]2CN(S(=O)(=O)c3ccccc3)C[C@@H]1O2 — lower, -83.1%
